# Assay outcomes deposited in PubChem BioAssay by several laboratories.
# Most compounds without a hit are left out; they make up all but 5.9% or so of the library.
# MT1-MMP txn act: activates MT1-MMP transcription | HT1080 MT1-MMP promoter luciferase reporter, luminescence, overnight; active compounds read high | activation factor at 10 µM | 86,000 compounds, 0.16% hits | AID 750;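 active = activation factor of at least 2 for MT1-MMP transcription at 10 µM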
# H69AR growth 86K: growth inhibitors of human H69AR lung tumor cells; viability, % at 10 µM; H69AR lung tumor viability, ATP luminescence, 72 h; active compounds read low; 85,000 compounds, 6% hits;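 active = viability at or below 40%; inactive = viability above 40%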;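 note: multidrug resistant small cell line overexpressing MRP-1 efflux transporter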
# HUVEC prolif 384: inhibitors of human endothelial cell proliferation; HUVEC proliferation, CellTiter-Glo luminescence, 72 h; active compounds read low; viability, % at 10 µM (by protocol); 86,000 compounds, 1.1% hits;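 active = viability at or below 30%; inactive = viability above 30%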
# Jurkat tox 60K: reduces viability or proliferation of Jurkat cells; Jurkat E6.1 viability, ATP luminescence, 48 h; inhibition, % at 4 µM; 56,000 compounds, 1.2% hits;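 active = inhibition above the mean inhibition of all tested compounds plus 3 SD, cut at about 28% in these data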
# Fibroblast inh: blocks proliferation of human lung fibroblasts; LL 47 human lung fibroblast viability, ATP luminescence; active compounds read low; viability, % at 10 µM; 85,000 compounds, 1.1% hits;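 active = viability at or below 50% in the single dose screen; inactive = viability above 50%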;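 note: compound exposure lasted 72 h before the ATP readout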
#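 Assay system: human lung fibroblast line LL 47, low passage. Input: 1,150 fibroblasts seeded per well. Times: overnight cell rest, 72 h compound treatment at 37 °C. Evaluation: % viability of median cell-only signal. Technique: luminescent ATP detection, CellTiter-Glo. Control set: cell-only wells, no compound.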
# Pyk2 oligo antag: Pyk2 (human) oligomerization antagonism | Q14289 | Q293 cells, Pyk2 FERM NanoBiT luminescence; active compounds read low | z-score (the deposit names both 25 µM and 10 µM) | 99,000 compounds, 0.83% hits | AID 1347419;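 active = Z-score of -3 or lower, scaled per plate to the spread of control and sample wells; inactive = z-score above -3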;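 note: negative z-score means lost luminescence so less FERM oligomerization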
# Target sequence (Q14289 whole entry, looked up): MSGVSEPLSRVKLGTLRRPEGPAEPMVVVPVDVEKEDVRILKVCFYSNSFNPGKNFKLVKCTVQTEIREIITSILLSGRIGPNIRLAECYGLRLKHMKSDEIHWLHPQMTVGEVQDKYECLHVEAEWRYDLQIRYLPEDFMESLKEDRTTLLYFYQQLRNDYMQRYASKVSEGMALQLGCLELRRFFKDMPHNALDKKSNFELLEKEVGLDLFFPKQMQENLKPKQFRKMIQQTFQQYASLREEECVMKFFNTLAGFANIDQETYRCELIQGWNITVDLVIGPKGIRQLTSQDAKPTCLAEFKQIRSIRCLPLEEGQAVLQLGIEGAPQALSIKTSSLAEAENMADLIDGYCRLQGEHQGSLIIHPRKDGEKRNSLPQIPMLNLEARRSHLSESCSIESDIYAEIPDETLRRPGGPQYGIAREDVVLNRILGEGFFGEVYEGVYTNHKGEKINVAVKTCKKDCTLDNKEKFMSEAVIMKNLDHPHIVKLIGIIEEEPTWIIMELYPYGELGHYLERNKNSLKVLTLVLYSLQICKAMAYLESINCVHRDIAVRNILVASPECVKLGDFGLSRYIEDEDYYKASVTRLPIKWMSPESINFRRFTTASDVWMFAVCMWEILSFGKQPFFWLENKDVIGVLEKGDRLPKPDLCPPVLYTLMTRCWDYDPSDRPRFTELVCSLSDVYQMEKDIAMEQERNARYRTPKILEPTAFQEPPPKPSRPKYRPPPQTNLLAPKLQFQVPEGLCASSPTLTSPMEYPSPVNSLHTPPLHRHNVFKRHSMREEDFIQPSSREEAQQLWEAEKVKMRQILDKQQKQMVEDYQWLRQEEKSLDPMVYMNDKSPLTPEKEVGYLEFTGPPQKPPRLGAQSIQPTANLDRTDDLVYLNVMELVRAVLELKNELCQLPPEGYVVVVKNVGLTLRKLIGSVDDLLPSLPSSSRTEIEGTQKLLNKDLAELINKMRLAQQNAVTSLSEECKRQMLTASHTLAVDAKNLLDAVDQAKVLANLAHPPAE
# Hits are given with their value; - = inactive; . = no result shown.
SMILES,MT1-MMP txn act,H69AR growth 86K,HUVEC prolif 384,Jurkat tox 60K,Fibroblast inh,Pyk2 oligo antag
CCCN(CCC)CCNC(=O)C1CCN(Cc2nc(-c3ccc(Cl)cc3)oc2C)CC1,-,-,9.9,-,36.5,-
O=C(CSc1nc2ccccc2[nH]1)Nc1cc(C(F)(F)F)ccc1N1CCOCC1,-,31.1,-,-,-,-
O=c1cc(N2CCN(c3ccc(F)cc3)CC2)[nH]c(=O)n1C1CCCCC1,-,35.0,-,-,-,-
CSc1nc2ccccc2n1Cc1c(Cl)cccc1Cl,.,35.6,-,.,-,-
CCOC(=O)C1=C(Cc2ccc(F)cc2)C(=O)c2ccccc2C1=O,-,0.8,6.5,.,-,-
Cc1ccc(-c2cc(-c3ccccc3)c(C#N)c(N)n2)o1,-,-,-,-,-,-
CC1C/C(=N/NC(=O)c2cccc(F)c2)c2ccc(O)cc2C1 (centres undefined),.,.,.,.,.,-
CCCCn1c(=O)[nH]c(=O)c2c1nc(-c1ccsc1)n2Cc1ccccc1,-,-,-,.,-,-3.09
CSc1nc(C)cc(OCCNS(=O)(=O)c2ccc(C)cc2)n1,-,-,-,.,-,-
Cc1noc(C)c1COC(=O)CCc1nc2ccccc2c(=O)[nH]1,-,-,-,-,-,-
CCC1=C(OC(=O)N(CC)CC)N2C(=O)OC(=NCCc3c[nH]c4ccccc34)[C@]2(Cc2ccccc2)[C@H]2C1=CC[C@H]1C(=O)NC(=O)[C@H]12,-,.,.,.,.,.
O=C(NC1CCCCC1)C(c1ccco1)N(Cc1cccs1)C(=O)Cn1nnc2ccccc21 (centres undefined),-,-,-,-,-,-
COC(=O)c1ccc(Cl)c(NC(=O)NC23CC4CC(CC(C4)C2)C3)c1,-,-,-,.,-,-3.6
COc1ccccc1NCC(O)Cn1c2ccccc2c2ccccc21 (centres undefined),-,17,-,.,-,-
COc1cccc2cc(C(=O)N(C)C3CCN(C)CC3)c(=O)oc12,-,-,-,-,-,-
CCOc1ccc(-n2c(SCC(N)=O)nc3c(c2=O)SCC3)cc1,-,-,-,.,-,-
COC(=O)c1ccc(C(NC(=O)OCc2ccccc2)/C(C)=C/[C@@H](C)C(=O)O)cc1 (some centres undefined),-,.,.,.,.,.
COc1ccccc1NC(=O)CSc1nnc(CNC(=O)COc2ccc(Cl)cc2)o1,-,-,-,-,-,-
Cc1ccc(S(=O)(=O)Nc2cc(C(=O)NCCN(C)C)ccc2N2CCCCC2)cc1,-,-,-,-,-,-
CCC(C)(C)NC(=O)C(c1ccccc1)N(Cc1cccs1)C(=O)Cn1nnc2ccccc21 (centres undefined),-,-,-,.,-,-
O=S1(=O)C=CC(Sc2nc3ccccc3[nH]2)C1 (centres undefined),-,20,-,-,-,-
Cc1ccc2c(c1)/C(=N/OS(=O)(=O)c1ccccc1)CCS2,.,.,.,.,.,-
COc1ccc2c(c1)c(CCN1C(=O)c3ccccc3C1=O)cn2C(=O)c1ccco1,-,-,26,-,-,-
CCOC(=O)c1ccccc1NC(=O)CN(c1cccc(OC)c1)S(C)(=O)=O,-,-,-,-,-,-
CCOC(=O)C1=C(CSCc2ccccc2)NC(=O)NC1c1cc(C)ccc1C (centres undefined),-,31.6,-,.,-,-
SMILES,MT1-MMP txn act,H69AR growth 86K,HUVEC prolif 384,Jurkat tox 60K,Fibroblast inh,Pyk2 oligo antag
CC1=CC(=O)C=C(C)C1=NOS(=O)(=O)c1ccccc1,-,0.7,1.1,.,1.4,-
COc1cccc(/C=C2\N=C(c3c(-c4ccccc4)noc3C)OC2=O)c1,.,.,.,.,.,-
O=C(COC(=O)c1cc([N+](=O)[O-])ccc1NCc1ccccc1)NC1CCCc2ccccc21 (centres undefined),-,38,-,.,-,-
Cc1cc(NCCCn2ccnc2)n2ncc(-c3ccc(Cl)cc3)c2n1,.,19.4,9.4,.,22.0,-
COc1cc2c(cc1NC(=O)C(C)OC(=O)C1CC(=O)N(Cc3ccco3)C1)oc1ccccc12 (centres undefined),2.1,-,-,.,-,-
Cc1nc2ccc(NS(=O)(=O)c3c(C)c(C)cc(C)c3C)cc2s1,-,16.4,-,.,-,-
Cc1ccc(S(=O)(=O)Nc2ccc3nc(C)sc3c2)cc1,-,-,-,.,-,-
Oc1ccc(CNc2ccccc2F)c2cccnc12,-,28,-,-,-,-
Cc1cc(C)c(S(=O)(=O)N2CCC(C(=O)NCc3ccc(Cl)cc3Cl)CC2)c(C)c1,-,-,-,.,-,-
CCCCNC(=O)c1sc2nc(C)cc(COC)c2c1-n1cccc1,-,35,-,-,-,-
O=C(OCC(=O)N(C1CCCCC1)C1CCCCC1)c1cnccn1,-,1.2,-,-,-,-
COc1cc(-c2c(C#N)c(=O)[nH]c3c2c(C)nn3-c2ccccc2)ccc1O,-,-,-,-,-,-3.3
O=C(OCc1ccc(F)cc1)c1ccc2c(c1)-c1ccccc1C2=O,.,.,.,.,.,-
CCn1c(SCC(=O)Nc2ccccc2OC)nc2ccccc2c1=O,.,-,-,.,-,-
CCOC(=O)c1[nH]c(C)c(C(=O)Nc2ccccc2C)c1C,-,26.0,-,78.6,-,.
CCCCCCc1nc2ccccc2c(=O)n1NC(=O)c1c(O)c2cccc3c2n(c1=O)CC3,-,36,-,.,-,.
c1ccc(-c2ccc(-c3cnc4n3CCCCC4)cc2)cc1,-,-,-,.,-,-
CCCNC(=O)NC(=O)CSc1nc2cc(C(=O)OC)ccc2c(=O)n1-c1ccccc1,.,.,.,.,.,-3.1
CC(C)OC(=O)c1c(N)n(CCCN2CCOCC2)c2nc3ccccc3nc12,-,-,-,.,-,-
Cc1ccc(-c2noc(C3CCCN(C(=O)C4CCCCC4)C3)n2)o1 (centres undefined),-,-,-,.,-,-
CC(Cc1ccc(O)c(O)c1)C(C)Cc1ccc(O)c(O)c1 (centres undefined),-,33,-,.,-,.
C#CCSc1nc(-c2cccs2)ccc1C#N,-,-,-,-,-,-
Cc1ccc(C)n1NC(=O)c1ccccc1O,-,28.7,-,.,44.5,-
CCCCOc1ccc(C2OC34CCCCC3C(C#N)(C#N)C2(C#N)C(=N)O4)cc1 (centres undefined),-,-,-,.,-,-
O=C(COC(=O)CCC(=O)c1cccs1)Nc1cc(S(=O)(=O)N2CCOCC2)ccc1Cl,.,.,.,.,.,-
SMILES,MT1-MMP txn act,H69AR growth 86K,HUVEC prolif 384,Jurkat tox 60K,Fibroblast inh,Pyk2 oligo antag
CC(C)CNC(=O)c1c(N)n(/N=C/c2cccnc2)c2nc3ccccc3nc12,-,-,-,.,-,.
COc1ccc(CCNC(=O)c2cnn(-c3ccc(C)c(C)c3)c2NC(=O)c2ccco2)cc1OC,-,-,-,-,-,-
CC(CN(C)Cc1ccccc1)OC(=O)c1ccc2c(c1)OCCO2 (centres undefined),-,-,-,.,-,-
CCOC(=O)C1=C(c2ccccc2)NC(SCC(=O)Nc2ccc(C)cc2)=C(C#N)C1c1ccco1 (centres undefined),-,-,-,-,-,-4.35
O=C(Nc1ccc(NC(=S)NC(=O)C(c2ccccc2)c2ccccc2)cc1)c1ccccc1,.,.,.,.,.,-
COc1cccc(N(C(=O)Cn2nnc(-c3cccs3)n2)C(C(=O)NC(C)C)c2ccc(C)o2)c1 (centres undefined),-,-,-,.,-,-3.5
CCOC(=O)C1CCN(C(=O)Cn2cc3c(n2)CCC(C)C3)CC1 (centres undefined),-,-,-,-,-,.
Cc1ccc(C2(C(F)(F)F)NC(=O)N3CCN=C3S2)cc1 (centres undefined),-,22.2,-,-,-,-
